Experimental data as given in ChEMBL document CHEMBL1268842, “Discovery of N-benzyl-2-[(4S)-4-(1H-indol-3-ylmethyl)-5-oxo-1-phenyl-4,5-dihydro-6H-[1,2,4]triazolo[4,3-a][1,5]benzodiazepin-6-yl]-N-isopropylacetamide, an orally active, gut-selective CCK1 receptor agonist for the potential treatment of obesity” (Bioorg Med Chem Lett, 2010).
≈ marks a conversion by molar mass, not a printed value. Calls of active or inactive are those of the source. The rule behind the calls is not given here.

Legend:
[1] = target: T1, Gastrin/cholecystokinin type B receptor (Homo sapiens) (UniProt P32239); test: Agonist activity at CCK2 receptor assessed as calcium mobilization by FLIPR assay; assay type: functional
T1 sequence (whole entry): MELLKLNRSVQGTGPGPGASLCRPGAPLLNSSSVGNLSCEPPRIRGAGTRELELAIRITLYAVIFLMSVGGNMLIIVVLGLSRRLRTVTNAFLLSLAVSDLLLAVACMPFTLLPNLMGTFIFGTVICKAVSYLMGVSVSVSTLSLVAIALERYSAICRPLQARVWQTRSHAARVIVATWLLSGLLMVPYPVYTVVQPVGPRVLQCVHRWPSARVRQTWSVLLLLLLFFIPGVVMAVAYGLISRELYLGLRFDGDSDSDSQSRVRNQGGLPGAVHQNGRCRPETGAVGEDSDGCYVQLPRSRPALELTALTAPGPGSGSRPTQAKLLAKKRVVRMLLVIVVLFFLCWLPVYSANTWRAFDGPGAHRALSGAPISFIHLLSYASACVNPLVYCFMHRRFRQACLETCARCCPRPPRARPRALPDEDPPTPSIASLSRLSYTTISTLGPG

Rattus norvegicus [2] = test: Antiobesity activity in Sprague-Dawley rat assessed as reduction in spontaneous food intake at 6 mg/kg, po administered via SDD formulation measured at 4 hrs; assay type: functional
In short: (§1)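 Rats were dosed orally at 6 mg/kg, as amorphous material unless stated or as a solid spray-dried dispersion (SDD). Spontaneous food intake was measured against vehicle at 4 h post-dose, and at 12 h where stated. Significance was P <0.05 versus vehicle unless noted.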

Rattus norvegicus [3] = test: Biliary clearance in Sprague-Dawley rat at 3 mg/kg, iv by HPLC/MS/MS analysis; assay type: ADME, organism-based; set-up: dose 3 mg/kg, route intravenous; conditions: in vivo
Mus musculus [4] = test: Induction of emptying of gallbladder in C57BL/6J mouse at 6 mg/kg, po administered via SDD formulation measured at 1 hr; assay type: functional
In short: (§2)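 Mouse gallbladder emptying model. Compounds were given orally, as amorphous material unless noted or as an SDD formulation where stated. Gallbladder emptying (%) was read at 1 h after 6 mg/kg. Gallbladder refilling was assessed at 24 h.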

[5] = Plasma clearance in Sprague-Dawley rat at 3 mg/kg, iv by HPLC/MS/MS analysis; assay type: ADME, organism-based; set-up: dose 3 mg/kg, route intravenous
In short: (§3)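 Male Sprague-Dawley rats, n of 3, given a single 3.0 mg/kg iv dose or 6.0 mg/kg po dose. Plasma exposure was followed over time. Values are mean with standard deviation.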

[6] = Lipophilicity, log D of the compound at pH 7.4; assay type: physicochemical; conditions: buffer
Rattus norvegicus [7] = species: Rattus norvegicus; conditions: Sprague-Dawley, 6 mg/kg
[8] = Intrinsic clearance in human liver microsomes; assay type: ADME, Microsome
Rattus norvegicus [9] = test: fCmax in Sprague-Dawley rat at 6 mg/kg, po by HPLC/MS/MS analysis; assay type: ADME, organism-based; set-up: dose 6 mg/kg, route oral; conditions: in vivo; in short: as §3
[10] = Volume of distribution at steady state in Sprague-Dawley rat at 3 mg/kg, iv by HPLC/MS/MS analysis; assay type: ADME, organism-based; set-up: dose 3 mg/kg, route intravenous; conditions: in vivo, read-out: Vdss; in short: as §3
[11] = Blood clearance predicted from rat liver microsomes; conditions: whole blood
[12] = Half life in Sprague-Dawley rat at 3 mg/kg, iv by HPLC/MS/MS analysis; assay type: ADME, organism-based; set-up: dose 3 mg/kg, route intravenous; conditions: in vivo; in short: as §3
Rattus norvegicus [13] = test: Tmax in Sprague-Dawley rat at 6 mg/kg, po by HPLC/MS/MS analysis; assay type: ADME, organism-based; set-up: dose 6 mg/kg, route oral; conditions: in vivo; in short: as §3
[14] = target: T2, Cholecystokinin receptor type A (Homo sapiens) (UniProt P32238); test: Agonist activity at human CCK1 receptor expressed in CHO cells assessed as induction of calcium release by FLIPR assay relative to CCK8; assay type: functional, cell-based
T2 sequence (whole entry): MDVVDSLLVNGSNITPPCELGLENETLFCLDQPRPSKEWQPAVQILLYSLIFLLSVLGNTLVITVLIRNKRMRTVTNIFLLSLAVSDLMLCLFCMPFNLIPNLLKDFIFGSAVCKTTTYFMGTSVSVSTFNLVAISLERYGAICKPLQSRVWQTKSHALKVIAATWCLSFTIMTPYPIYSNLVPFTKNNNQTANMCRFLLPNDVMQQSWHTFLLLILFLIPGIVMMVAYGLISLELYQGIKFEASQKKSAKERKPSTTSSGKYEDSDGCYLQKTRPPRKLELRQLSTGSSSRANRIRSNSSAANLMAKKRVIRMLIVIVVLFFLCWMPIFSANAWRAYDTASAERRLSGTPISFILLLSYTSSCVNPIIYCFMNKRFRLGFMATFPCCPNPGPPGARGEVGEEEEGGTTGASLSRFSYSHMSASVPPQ
In short: (§4)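 Calcium release was measured by FLIPR at the human CCK1 receptor. EC50 and efficacy were expressed as % agonism versus CCK-8. Values are mean ± standard error of at least three independent experiments.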

[15] = Cmax in Sprague-Dawley rat at 6 mg/kg, po by HPLC/MS/MS analysis; assay type: ADME, organism-based; set-up: dose 6 mg/kg, route oral; conditions: in vivo; in short: as §3
[16] = AUC (0 to tlast) in Sprague-Dawley rat at 3 mg/kg, iv by HPLC/MS/MS analysis; assay type: ADME, organism-based; set-up: dose 3 mg/kg, route intravenous; conditions: plasma; in short: as §3
[17] = Oral bioavailability in Sprague-Dawley rat at 6 mg/kg by HPLC/MS/MS analysis; assay type: ADME, organism-based; conditions: in vivo; in short: as §3
Rattus norvegicus [18] = test: Antiobesity activity in Sprague-Dawley rat assessed as reduction in spontaneous food intake at 6 mg/kg, po measured at 4 hrs relative to vehicle; assay type: functional; set-up: scale not given: the % may be the effect or the level left; in short: as §1
[19] = target: T1, Gastrin/cholecystokinin type B receptor (Homo sapiens); test: Agonist activity at CCK2 receptor by [35S]GTPgammaS binding assay; assay type: functional
[20] = AUC (0 to tlast) in Sprague-Dawley rat at 6 mg/kg, po by HPLC/MS/MS analysis; assay type: ADME, organism-based; set-up: dose 6 mg/kg, route oral; conditions: plasma; in short: as §3
Rattus norvegicus [21] = test: Antiobesity activity in Sprague-Dawley rat assessed as reduction in spontaneous food intake at 6 mg/kg, po measured at 4 hrs in presence of 20 mg/kg CCK1R antagonist lorglumide relative to vehicle; assay type: functional
[22] = Kinetic solubility of the compound at pH 6.5; assay type: physicochemical; conditions: buffer
[23] = target: T3, Cholecystokinin receptor type A (Rattus norvegicus, UniProt P30551); test: Displacement of [125I]CCK8 from rat CCK1 receptor expressed in CHO cells; assay type: cell-based
T3 sequence (P30551 whole entry): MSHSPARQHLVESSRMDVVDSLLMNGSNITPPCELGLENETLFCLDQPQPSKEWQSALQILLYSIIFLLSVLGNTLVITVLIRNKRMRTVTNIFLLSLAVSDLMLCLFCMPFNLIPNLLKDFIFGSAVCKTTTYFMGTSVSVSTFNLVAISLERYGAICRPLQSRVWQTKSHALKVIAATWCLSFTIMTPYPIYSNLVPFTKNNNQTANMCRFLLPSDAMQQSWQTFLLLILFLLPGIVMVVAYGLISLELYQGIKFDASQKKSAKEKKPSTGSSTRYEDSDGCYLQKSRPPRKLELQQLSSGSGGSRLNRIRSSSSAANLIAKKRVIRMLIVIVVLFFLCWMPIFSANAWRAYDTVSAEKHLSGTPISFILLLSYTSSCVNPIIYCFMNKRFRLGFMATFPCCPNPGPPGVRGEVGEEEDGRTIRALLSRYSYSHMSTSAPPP
In short: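 Binding IC50 at the rat CCK1 receptor. Values are mean ± standard error of at least two independent experiments.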

[24] = target: T4, Cholecystokinin receptor type A (Homo sapiens, UniProt P32238); test: Agonist activity at human CCK1 receptor expressed in CHO cells assessed as induction of calcium release by FLIPR assay; assay type: functional, cell-based; in short: as §4
T4 sequence (P32238 whole entry): T2 sequence (whole entry)

[25] = target: T3, Cholecystokinin receptor type A; test: Agonist activity at rat CCK1 receptor expressed in CHO cells assessed as induction of calcium release by FLIPR assay; assay type: functional, cell-based
In short: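 Calcium release was measured by FLIPR at the rat CCK1 receptor to give EC50. Values are mean ± standard error of at least two independent experiments.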

[26] = target: T4, Cholecystokinin receptor type A; test: Displacement of [125I]CCK8 from human CCK1 receptor expressed in CHO cells; assay type: cell-based
In short: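 Binding IC50 at the human CCK1 receptor. Values are mean ± standard error of at least three independent experiments.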

Mus musculus [27] = test: Induction of emptying of gallbladder in C57BL/6J mouse at 6 mg/kg, po measured at 1 hr; assay type: functional; in short: as §2
[28] = Biliary clearance in Sprague-Dawley rat assessed as parent compound excretion into bile at 3 mg/kg, iv by HPLC/MS/MS analysis; assay type: ADME, organism-based; set-up: dose 3 mg/kg, route intravenous; conditions: read-out: Activity
Mus musculus [29] = test: Induction of emptying of gallbladder in C57BL/6J mouse at 6 mg/kg, po measured at 24 hrs; assay type: functional
In short: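 Mice dosed orally; compound given as amorphous solid unless noted, with one analog in spray-dried dispersion formulation. Read-out is % gallbladder emptying after dosing.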

Rattus norvegicus [30] = test: Antiobesity activity in Sprague-Dawley rat assessed as reduction in spontaneous food intake at 6 mg/kg, po measured at 4 hrs; assay type: functional; in short: as §1

| Activity [1] | CLint scaled [8] [mL/min/kg] | Activity [14] [%] | Activity [19] | solubility kinetic [22] [µM] | Structure (SMILES) | IC50 [23] [nM] | logD ([6]; read-out: logD) | EC50 [24] [nM] | EC50 [25] [nM] | IC50 [26] [nM] | Activity (Mus musculus [27]) [%] | inhibition in vivo at 6 mg/kg (Rattus norvegicus [30]) [%] | also measured |
| --- | --- | --- | --- | --- | --- | --- | --- | --- | --- | --- | --- | --- | --- |
| inactive | 199 | 53 | inactive | 0.94 (≈ 0.559 µg/mL) | CC(C)N(Cc1ccccc1)C(=O)CN1C(=O)[C@@H](Cc2c[nH]c3ccccc23)c2nnc(-c3ccccc3)n2-c2ccccc21 [CE-326597] | – | – | – | – | – | – | – | inhibition in vivo at 6 mg/kg (Rattus norvegicus [2]): 56%; CL_biliary (Rattus norvegicus [3]): 0.0277 mL/min/kg; Activity (Mus musculus [4]): 91%; clearance [5]: 41.7 mL/min/kg; logD [6]: 3.39; inhibition (Rattus norvegicus [7]): Active; fCmax (Rattus norvegicus [9]): 0.98 nM; Vd [10]: 3.7 L/kg; clearance [11]: 47 mL/min/kg; half-life [12]: 1.37 h; Tmax (Rattus norvegicus [13]): 1.33 h; Cmax [15]: 14.6 ng/mL; AUC(0-t) [16]: 1190 ng·h/mL; bioavailability [17]: 1%; Activity (Rattus norvegicus [18]): -56%; AUC(0-t) [20]: 42.5 ng·h/mL; inhibition (INH) (Rattus norvegicus [21]): 2.4% |
| inactive | 39.5 | 72.3 | inactive | 2.26 (≈ 1.35 µg/mL) | CC(C)N(Cc1ccccc1)C(=O)CN1C(=O)C(Cc2n[nH]c3ccccc23)c2nnc(-c3ccccc3)n2-c2ccccc21 (stereo unspecified) | 21 | 3.16 | 522 | 481 | 48.5 | 86.3 | 43 | – |

| Structure (SMILES) | Activity [1] | CLint scaled [8] [mL/min/kg] | Activity [14] [%] | Activity [19] | solubility kinetic [22] [µM] | IC50 [23] [nM] | logD ([6]; read-out: logD) | EC50 [24] [nM] | EC50 [25] [nM] | IC50 [26] [nM] | Activity (Mus musculus [27]) [%] | inhibition in vivo at 6 mg/kg (Rattus norvegicus [30]) [%] | also measured |
| --- | --- | --- | --- | --- | --- | --- | --- | --- | --- | --- | --- | --- | --- |
| CC(C)N(C(=O)CN1C(=O)[C@H](NC(=O)Nc2cccc(C(=O)O)c2)C(=O)N(c2ccccc2)c2ccccc21)c1ccccc1 | – | < 8 | 62.8 | – | 499 (≈ 302 µg/mL) | 52.6 | 1.09 | 283 | 63.8 | 131 | 82 | 52 | dose excreted [28]: 65%; Activity (Mus musculus [29]): 91.4% |
